This is one part of a sample in which hits are shown more often than they occur.
CHOP inhibitor: inhibitors of CHOP promoter induction, primary screen, cell-based, unfolded protein response, luciferase reporter; inhibition, % at 10 µM; CHO-K1 CHOP-promoter luciferase, tunicamycin-induced, 15-18 h; hit rate 3.8% among 220,000;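 active means compounds that reduced the stress-induced luciferase reporter signal by more than about 70% of percent inhibition, limit read from the data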
T cruzi inh: inhibitors of intracellular T. cruzi growth, primary screen, luminescence, NIH3T3 host cells | T. cruzi beta-gal in NIH3T3, 90 h | inhibition, % (test concentration not listed) | hit rate 1.4% among 300,000 | AID 1885, 2009;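 active means mean inhibition across valid replicates above about 55%, limit read from the data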;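 further: signal also drops with host cell toxicity which is not excluded here; higher percent means less beta-gal luminescence so fewer parasites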
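System: Mouse NIH/3T3 fibroblasts infected with β-gal-expressing T. cruzi Tulahuen C4 | Quantity: NIH/3T3 cells, 5,000 per well | Reagent: 5000 reporter trypomastigotes per well | Dosing: Compound pinned at 50 nL/well, DMSO | Schedule: 3 h host attachment, then at least 90 h co-culture | Detection: GalScreen luminescence, 60 min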
Dynein cargo inh: inhibitors of GR-EGFP nuclear translocation, primary screen, dynein cargo transport inhibitor project, imaging, high-content, 3617.4 mouse cells. AID 1381, 2008. test concentration mostly 20 µM; stimulated with dexamethasone, 1 µM; hits give low values. z-score, hits read low. hit rate 0.47% among 220,000;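 active means plate z-score of nuclear minus cytoplasmic receptor signal below a set negative limit, without overly bright fluorescence or cell loss, cut at about -3.5 in these data, passing the limit was not always enough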;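 further: z-score of nuclear minus cytoplasmic ring GR-EGFP intensity difference per well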
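Buffer or medium: tetracycline-free induction medium containing charcoal-stripped FBS / Reagent: dexamethasone agonist, 1.0 µM final, for 30 min / Technique: automated 10x imaging of fixed Hoechst-stained cells / Times: induction 48 h, compound 1 h, agonist 30 min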
UPR CHOP act: activators of apoptotic CHOP UPR arm, primary screen, cell-based, CHO-CHOP luciferase reporter, luminescence, uHTS; AID 449763, 2010; UPR activation; percent of tunicamycin response over DMSO baseline; hit rate 0.34% among 330,000; activation, % at 10 µM;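 active means at 10 µM dose, activation of 40% or more, normalized to positive control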
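assay system = CHO CHOP reporter cells | amount = 500 CHO-CHOP cells per well | buffer or medium = F12 with 10% FBS | incubation = 16-18 h cell attachment, then 6 h compound exposure, 37 °C | detection = luminescence read with Steady-Glo | read-out = percent activation relative to tunicamycin control | controls = tunicamycin high control, DMSO low control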
UPR XBP1 act: activators of adaptive XBP1 UPR arm, primary screen, cell-based, CHO-XBP1 luciferase reporter, luminescence, uHTS; IRE1-XBP1 UPR activation; percent of tunicamycin response, DMSO as zero; activation, % at 20 µM; hit rate 0.33% among 330,000;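 active means versus positive control, 20 µM dose yields 30% or more activation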
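Material: CHO cell line with stable XBP1 luciferase reporter; buffer or medium: F12 medium containing 10% fetal bovine serum; compound: single point, 20 µM final compound, 1% DMSO; incubation: 6 h treatment, 37 °C; measured by: glow luminescence from Steady-Glo reagent; evaluation: activation, % of tunicamycin; control set: tunicamycin high, DMSO low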
L major viab: Leishmania major promastigote growth inhibition, primary screen; hit rate 9% among 200,000; inhibition, % at 10 µM; Leishmania major promastigotes, resazurin fluorescence viability; AID 1063, 2008; in the data active means inhibition above about 50%;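 further: promastigotes grown with compound for 44 hours at 28 °C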
Numbers stand for hits; . = inactive; / = no result given.

SMILES	CHOP inhibitor	T cruzi inh	Dynein cargo inh	UPR CHOP act	UPR XBP1 act	L major viab
CCc1cc(C)cc(OCCNC(=O)c2ncn[nH]2)c1	.	.	.	.	.	.
COc1ccccc1C1(CCNC(C)c2cccs2)CCOC(C(C)C)C1 (stereo unspecified)	.	.	.	.	.	/
COc1ccc(-n2c(=O)[nH]c3cc(C(=O)NCCc4ccccc4)ccc3c2=O)cc1OC	/	.	/	.	.	/
Cc1cccc(C)c1NC(=O)C1(N(Cc2ccco2)C(=O)CC2NC(=O)NC2=O)CCCCC1 (stereo unspecified)	77	.	.	.	.	.
NC(=O)c1ccc(NC(=O)COC(=O)c2c3c(nc4ccccc24)/C(=C\c2cccs2)CCC3)cc1	.	.	.	.	.	.
Cn1cc(C(=O)c2ccc(Cl)cc2Cl)cc1C(=O)N/N=C(\N)COc1cccc(C(F)(F)F)c1	.	.	.	.	.	.
OCCN(CCO)c1ncnc2c1sc1nc(N3CCOCC3)c3c(c12)CCCC3	.	.	.	.	.	.
COc1ccc(C(=O)NCC(c2cccnc2)N2CCN(c3ccc(F)cc3)CC2)cc1OC (stereo unspecified)	.	/	.	.	.	96.6
Cc1cccc(C)c1NC(=O)CSc1nc(C2CC2)nc2ccccc12	/	.	/	.	.	/
Cc1ccc2nc(N3CCN(c4ccccc4F)CC3)c(C=O)c(=O)n2c1	.	.	.	.	.	.
N#CC1=C(N)Oc2n[nH]c(-c3cccs3)c2C1c1ccsc1 (stereo unspecified)	.	.	.	.	.	.
O=C(Nc1ccc(F)cc1)c1oc2ccccc2c1NC(=O)C1CCCC1	71	.	.	.	.	.
COc1ccc(CN2CCC(CO)(Cc3cccc(C(F)(F)F)c3)CC2)cc1Cn1cccn1	.	.	.	.	.	81
Cc1nc2cc(N3CCCCC3)c(NC(=O)c3ccncc3)cc2c(=O)n1Cc1ccc(Cl)cc1	.	.	.	.	.	.
Cc1c(C)n(CCCN(C)C)c2ncnc(NC3CCCCC3)c12	/	56	/	.	.	/
CC1CCN(C(=O)CCC(=O)Nc2nnc(C(F)(F)F)s2)CC1	/	.	/	.	.	/
COc1ccc(OCC(O)Cn2c(=N)n(Cc3ccccc3)c3ccccc32)cc1 (stereo unspecified)	.	.	.	.	.	101
Cc1ccc(C(=O)N2CCN(c3ccc([N+](=O)[O-])c(NCc4cccnc4)c3)CC2)cc1	.	.	.	.	.	57
CC(C)OC(=O)c1cc2c(ccn2C)n1CC(=O)N1CCC(Cc2ccccc2)CC1	70	.	.	.	.	.
O=C(NC1CC1)c1sc2cc(Cl)ccc2c1Cl	/	.	/	.	.	/
CC1CN(C(=S)Nc2ccccc2C(F)(F)F)CC(C)O1 (stereo unspecified)	/	.	/	.	.	/
CCOc1ccc(S(=O)(=O)NCCC(=O)NC2CCCCC2)cc1	/	.	/	.	.	/
Cn1c(NC(=O)c2ccc(F)cc2)nc2ccccc21	/	.	/	.	.	/
CCOc1cc(CNC2CCCC2)ccc1OCc1ccccc1Cl	.	.	.	.	.	100
COc1ccc(-c2cn3c(C)c(C(=O)Nc4ccncc4)sc3n2)cc1	.	.	.	.	.	100.0
SMILES	CHOP inhibitor	T cruzi inh	Dynein cargo inh	UPR CHOP act	UPR XBP1 act	L major viab
Cc1ccc(SCCN2CCN(C)CC2)cc1	/	64.5	/	.	.	/
CC1Cc2ccccc2N1c1nc(C2CC2)nc2c1nnn2Cc1ccccc1 (stereo unspecified)	.	.	.	.	.	.
COc1ccccc1-c1nc2s/c(=C\c3cccs3)c(=O)n2n1	83	.	.	.	.	.
CC(=O)Oc1ccc(C(=O)Nc2cccc(C(=O)c3ccc(C)c(C)c3)c2)cc1	/	.	/	.	.	/
COc1ccc(CCN(C)Cc2ccc(OCc3ccccc3)c(OC)c2)cc1OC	.	.	.	.	.	64.4
COC(=O)CSc1nc(C)c(C(C)=O)cc1C#N	.	.	.	.	.	.
O=C(COC(=O)CCNS(=O)(=O)c1ccc(Cl)cc1)Nc1ccccc1OC(F)F	/	/	/	.	.	/
COc1ccc(NC(=O)N(C2CCCCC2)C(C)c2cccnc2)c(OC)c1 (stereo unspecified)	.	.	.	.	.	82
Cc1cccc(C)c1NC(=O)CN(C)C(=O)c1ccccc1C(=O)N(C)Cc1ccccc1	/	.	/	.	.	/
O=C(NCCc1c[nH]c2ccccc12)c1cc2sccc2n1Cc1ccccc1	.	.	.	.	.	99.6
O=C(N/N=C/c1ccccn1)c1ccc(NC(=O)c2cccc([N+](=O)[O-])c2)cc1	.	.	.	.	.	.
COc1ccc(CCNC(=S)NC2CCN(Cc3ccccc3)CC2)cc1	.	.	.	.	.	74
O=C(N/N=C/c1sc(N2CCCCC2)nc1-c1cccs1)C1CC1	.	.	.	.	.	69
CCN(CC)CC(C)CNC(=O)C1(O)c2ccccc2NC(=O)N1c1ccc(Cl)c(Cl)c1 (stereo unspecified)	/	.	/	.	.	/
CC(=O)c1cc(-c2ccccc2)n(CC(=O)Nc2cc(C)cc(C)c2)c1C	94	.	.	.	.	.
COCc1cc(=O)n2[nH]c(-c3ccccc3)cc2n1	.	.	.	.	.	.
C[C@]12CCC(=O)C=C1C=C[C@@H]1[C@@H]2CC[C@@]2(C)[C@H]1CC[C@@]21CCC(=O)O1	/	.	/	.	.	/
CCOc1ccccc1C(=O)Nc1ccccc1O	.	.	.	.	.	71.2
CC(C)c1cc(CNC(=O)C2CCC(=O)N(CCc3ccc(Cl)cc3)C2)on1 (stereo unspecified)	/	.	/	.	.	/
CCOC(=O)C1=C(C)Nc2nc(=S)[nH]n2C1c1ccc(Cl)cc1 (stereo unspecified)	.	.	.	.	.	94
Cn1nnnc1Sc1ncnc2scc(-c3ccccc3Cl)c12	/	/	/	.	.	/
O=C(/C=C/c1cccs1)Nc1cccc(NC(=O)/C=C/c2cccs2)n1	.	.	.	.	.	55
S=C(Nc1ccc(Cl)cc1)NC1CCN(Cc2ccccc2)CC1	.	.	.	.	.	99
CC1CCCCN1S(=O)(=O)c1ccc(N(C(=O)c2cnccn2)C(C(=O)NC2CCCC2)c2cccs2)cc1 (stereo unspecified)	.	.	.	.	.	92.6
CSc1cccc(CN2CCN(CCC(C)C)C(CCO)C2)c1 (stereo unspecified)	.	.	.	.	.	79
